# Results published in ChEMBL document CHEMBL1149292, “A rational utilization of high-throughput screening affords selective, orally bioavailable 1-benzyl-3-carboxyazetidine sphingosine-1-phosphate-1 receptor agonists” (J Med Chem, 2004).
# Active and inactive are the calls of the source. The calls are words filed in the database; no cut-off is given here.
# Experiments:
# Rattus norvegicus [1] = assay: Decrease in peripheral blood lymphocyte counts in femoral artery cannulated Lewis rat at 3 mg/kg, po after 16 hrs; format: functional
# Summary of the method: (§1)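 Femoral artery cannulated Lewis rats (n = 3) given a single 3 mpk oral dose. PBL counts and plasma compound concentration sampled over time up to 72 h postdose. A repeat 3 mpk po challenge was given to the same animals.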
# [2] = Plasma concentration in femoral artery cannulated Lewis rat at 3 mg/kg, po after 16 hrs; format: ADME, organism-based; design: dose 3 mg/kg, route oral
# Summary of the method: (§2)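 Femoral artery cannulated Lewis rats (n = 3) got a single 3 mpk oral dose. Compound plasma concentration (nM) was measured serially over time up to 72 h postdose. Peripheral blood lymphocyte counts were taken in parallel at the same time points. The same animals were later given a second 3 mpk oral dose.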
# Rattus norvegicus [3] = assay: Decrease in peripheral blood lymphocytes in Lewis rat at 3 mg/kg, po after 24 relative to hrs control; format: functional; design: scale not given: the % may be the effect or the level left
# Summary of the method: (§3)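 Rat oral dose-titration at 1–30 mpk po. Peripheral blood lymphocyte counts and plasma compound concentrations determined 24 h postdose.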
# Rattus norvegicus [4] = assay: Decrease in peripheral blood lymphocyte counts in femoral artery cannulated Lewis rat at 3 mg/kg, po after 4 hrs; format: functional; summary of the method: as §1
# [5] = Plasma concentration in femoral artery cannulated Lewis rat at 3 mg/kg, po after 72 hrs; format: ADME, organism-based; design: dose 3 mg/kg, route oral; summary of the method: as §2
# [6] = Plasma concentration in femoral artery cannulated Lewis rat at 3 mg/kg, po after 1 hr; format: ADME, organism-based; design: dose 3 mg/kg, route oral; summary of the method: as §2
# [7] = Bioavailability in rat at 2 mg/kg, po and 1 mg/kg, iv; format: ADME, organism-based; conditions: in vivo
# Summary of the method: (§4)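 Rat PK at 2.0 mpk po and 1.0 mpk iv. Plasma compound levels measured.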
# [8] = Cmax in rhesus monkey at 1 mg/kg, po and 0.5 mg/kg, iv; format: ADME, organism-based, Macaca mulatta; conditions: in vivo
# Summary of the method: (§5)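 Single-dose PK at 1.0 mpk po and 0.5 mpk iv. Plasma compound levels measured.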
# Rhesus monkey = assay: Maximal decrease in peripheral blood lymphocyte in rhesus monkey at 1 mg/kg, po after 24 hrs; format: functional, organism-based; design: dose 1 mg/kg; conditions: Macaca mulatta
# Summary of the method: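 Complete blood counts run alongside plasma concentrations after a single 1.0 mpk oral dose in beagle dog or rhesus monkey. Lymphocyte counts followed over time, with PBL lowering assessed at 24 h postdose.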
# Rattus norvegicus [9] = assay: Decrease in peripheral blood lymphocyte counts in femoral artery cannulated Lewis rat at 3 mg/kg, po after 2 hrs; format: functional; summary of the method: as §1
# Rattus norvegicus [10] = assay: Decrease in peripheral blood lymphocytes in Lewis rat at 1 mg/kg, po after 24 hrs relative to control; format: functional; design: scale not given: the % may be the effect or the level left; summary of the method: as §3
# Canis familiaris [11] = assay: Cmax in Beagle dog at 1 mg/kg, po and 0.5 mg/kg, iv; format: ADME, organism-based, Canis lupus familiaris; conditions: in vivo; summary of the method: as §5
# Canis familiaris [12] = assay: Plasma clearance in Beagle dog at 1 mg/kg, po and 0.5 mg/kg, iv; format: ADME, organism-based, Canis lupus familiaris; conditions: in vivo; summary of the method: as §5
# [13] = Half life in Beagle dog at 1 mg/kg, po and 0.5 mg/kg, iv; conditions: in vivo
# [14] = Plasma concentration in femoral artery cannulated Lewis rat at 3 mg/kg, po after 56 hrs; format: ADME, organism-based; design: dose 3 mg/kg, route oral; summary of the method: as §2
# [15] = Plasma concentration in femoral artery cannulated Lewis rat at 3 mg/kg, po after 8 hrs; format: ADME, organism-based; design: dose 3 mg/kg, route oral; summary of the method: as §2
# Rattus norvegicus [16] = assay: Decrease in peripheral blood lymphocyte counts in Lewis rat at 3 mg/kg, po after 24 hrs; format: functional; summary of the method: as §3
# [17] = biological target: Sphingosine 1-phosphate receptor 3 (Homo sapiens, UniProt Q99500); assay: Displacement of [33P]sphingosine 1 phosphate from human S1P3 receptor expressed in CHO cells; format: cell-based
# Rattus norvegicus [18] = assay: Decrease in peripheral blood lymphocyte counts in femoral artery cannulated Lewis rat at 3 mg/kg, po after 24 hrs; format: functional; summary of the method: as §1
# [19] = Plasma concentration in femoral artery cannulated Lewis rat at 3 mg/kg, po after 2 hrs; format: ADME, organism-based; design: dose 3 mg/kg, route oral; summary of the method: as §2
# [20] = Plasma concentration in Lewis rat at 3 mg/kg, po after 24 hrs; format: ADME, organism-based; design: dose 3 mg/kg, route oral; summary of the method: as §3
# Rattus norvegicus [21] = assay: Decrease in peripheral blood lymphocyte counts in femoral artery cannulated Lewis rat at 3 mg/kg, po after 72 hrs; format: functional; summary of the method: as §1
# [22] = Plasma concentration in Lewis rat at 30 mg/kg, po after 24 hrs; format: ADME, organism-based; design: dose 30 mg/kg, route oral; summary of the method: as §3
# [23] = Plasma concentration in femoral artery cannulated Lewis rat at 3 mg/kg, po after 6 hrs; format: ADME, organism-based; design: dose 3 mg/kg, route oral; summary of the method: as §2
# Rattus norvegicus [24] = assay: Decrease in peripheral blood lymphocyte counts in femoral artery cannulated Lewis rat at 3 mg/kg, po after 12 hrs; format: functional; summary of the method: as §1
# Mus musculus = assay: Decrease in peripheral blood lymphocytes in po dosed mouse after 3 hrs; format: functional
# Summary of the method: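 Compound given orally to mice. Peripheral blood lymphocyte counts taken 3 h after dosing, expressed as average percent decrease in n = 3 animals versus controls (n = 3). ED50 from dose-titration.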
# [25] = Volume of distribution at steady state in Beagle dog at 1 mg/kg, po and 0.5 mg/kg, iv; format: ADME, organism-based, Canis lupus familiaris; conditions: in vivo, read-out: Vdss
# [26] = Cmax in rat at 2 mg/kg, po and 1 mg/kg, iv; format: ADME, organism-based; conditions: in vivo; summary of the method: as §4
# Rattus norvegicus [27] = assay: Decrease in peripheral blood lymphocyte counts in Lewis rat at 10 mg/kg, po after 24 hrs; format: functional; summary of the method: as §3
# Rattus norvegicus [28] = assay: Decrease in peripheral blood lymphocytes in Lewis rat at 30 mg/kg, po after 24 hrs relative to control; format: functional; design: scale not given: the % may be the effect or the level left; summary of the method: as §3
# [29] = Plasma concentration in femoral artery cannulated Lewis rat at 3 mg/kg, po after 24 hrs; format: ADME, organism-based; design: dose 3 mg/kg, route oral; summary of the method: as §2
# [30] = Bioavailability in Beagle dog at 1 mg/kg, po and 0.5 mg/kg, iv; format: ADME, organism-based, Canis lupus familiaris; conditions: in vivo; summary of the method: as §5
# Rattus norvegicus [31] = assay: Decrease in peripheral blood lymphocyte counts in Lewis rat at 30 mg/kg, po after 24 hrs; format: functional; summary of the method: as §3
# [32] = Plasma concentration in femoral artery cannulated Lewis rat at 3 mg/kg, po after 0.25 hrs; format: ADME, organism-based; design: dose 3 mg/kg, route oral; summary of the method: as §1
# [33] = Plasma clearance in rhesus monkey at 1 mg/kg, po and 0.5 mg/kg, iv; format: ADME, organism-based, Macaca mulatta; summary of the method: as §5
# [34] = biological target: Sphingosine 1-phosphate receptor 5 (Homo sapiens, UniProt Q9H228); assay: Displacement of [33P]sphingosine 1 phosphate from human S1P5 receptor expressed in CHO cells; format: cell-based
# Summary of the method: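 Competition binding with [33P]-labeled S1P on membranes of CHO cells stably expressing each human S1P receptor. Values are the mean of n = 3 determinations.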
# [35] = Volume of distribution at steady state in rhesus monkey at 1 mg/kg, po and 0.5 mg/kg, iv; format: ADME, organism-based, Macaca mulatta; conditions: in vivo, read-out: Vdss
# [36] = Half life in rhesus monkey at 1 mg/kg, po and 0.5 mg/kg, iv; conditions: in vivo
# Rattus norvegicus [37] = assay: Decrease in peripheral blood lymphocyte counts in femoral artery cannulated Lewis rat at 3 mg/kg, po after 56 hrs; format: functional; summary of the method: as §1
# Rattus norvegicus [38] = assay: Decrease in peripheral blood lymphocyte counts in femoral artery cannulated Lewis rat at 3 mg/kg, po after 1 hr; format: functional; summary of the method: as §1
# Rattus norvegicus [39] = assay: Decrease in peripheral blood lymphocyte counts in femoral artery cannulated Lewis rat at 3 mg/kg, po after 8 hrs; format: functional; summary of the method: as §1
# Rattus norvegicus [40] = assay: Decrease in peripheral blood lymphocyte counts in femoral artery cannulated Lewis rat at 3 mg/kg, po after 48 hrs; format: functional; summary of the method: as §1
# [41] = Plasma concentration in femoral artery cannulated Lewis rat at 3 mg/kg, po after 12 hrs; format: ADME, organism-based; design: dose 3 mg/kg, route oral; summary of the method: as §2
# [42] = Plasma clearance in rat at 2 mg/kg, po and 1 mg/kg, iv; format: ADME, organism-based; summary of the method: as §4
# [43] = Plasma concentration in femoral artery cannulated Lewis rat at 3 mg/kg, po after 4 hrs; format: ADME, organism-based; design: dose 3 mg/kg, route oral; summary of the method: as §2
# Rattus norvegicus [44] = assay: Decrease in peripheral blood lymphocyts in Lewis rat at 10 mg/kg, po after 24 hrs relative to control; format: functional; design: scale not given: the % may be the effect or the level left; summary of the method: as §3
# Chain of Sphingosine 1-phosphate receptor 3 (Q99500 whole entry): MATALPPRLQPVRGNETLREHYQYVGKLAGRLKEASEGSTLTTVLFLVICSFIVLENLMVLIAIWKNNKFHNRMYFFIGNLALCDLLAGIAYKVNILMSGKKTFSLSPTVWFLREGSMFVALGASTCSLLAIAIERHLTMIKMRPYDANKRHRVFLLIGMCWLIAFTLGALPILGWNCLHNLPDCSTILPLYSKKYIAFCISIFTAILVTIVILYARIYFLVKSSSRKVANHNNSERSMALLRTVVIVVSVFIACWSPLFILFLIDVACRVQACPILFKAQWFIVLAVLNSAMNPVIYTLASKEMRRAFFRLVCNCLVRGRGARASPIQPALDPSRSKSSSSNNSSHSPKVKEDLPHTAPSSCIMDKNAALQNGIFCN
# Chain of Sphingosine 1-phosphate receptor 5 (Q9H228 whole entry): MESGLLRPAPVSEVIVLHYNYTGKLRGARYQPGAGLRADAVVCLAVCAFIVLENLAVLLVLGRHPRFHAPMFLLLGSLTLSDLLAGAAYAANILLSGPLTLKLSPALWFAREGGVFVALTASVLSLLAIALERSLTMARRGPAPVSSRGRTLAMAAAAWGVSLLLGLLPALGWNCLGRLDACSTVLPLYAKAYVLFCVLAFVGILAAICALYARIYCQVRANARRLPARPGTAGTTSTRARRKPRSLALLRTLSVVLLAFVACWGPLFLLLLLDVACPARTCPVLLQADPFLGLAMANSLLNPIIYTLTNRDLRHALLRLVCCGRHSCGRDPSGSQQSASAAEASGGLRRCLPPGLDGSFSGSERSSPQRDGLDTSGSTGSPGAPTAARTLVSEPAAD
smiles,measurement,setting,value
O=C(O)C1CN(Cc2ccc(OCc3cc(-c4ccccc4)c(C(F)(F)F)s3)cc2)C1,Activity,Rattus norvegicus [1],1600 µL⁻¹
same,concentration at 16 h,[2],170 nM
same,Activity,Rattus norvegicus [3],78%
same,Activity,Rattus norvegicus [4],1130 µL⁻¹
same,concentration at 72 h,[5],8 nM
same,concentration at 1 h,[6],270 nM
same,bioavailability,[7],79%
same,Cmax,[8],1800 nM
same,Activity,Rhesus monkey,Active
same,Activity,Rattus norvegicus [9],1770 µL⁻¹
same,Activity,Rattus norvegicus [10],68%
same,Cmax,Canis familiaris [11],1300 nM
same,clearance,Canis familiaris [12],2.2 mL/min/kg
same,half-life,[13],9.7 h
same,concentration at 56 h,[14],10 nM
same,concentration at 8 h,[15],310 nM
same,Activity,Rattus norvegicus [16],1530 µL⁻¹
same,IC50,[17],530 nM (antagonist)
same,Activity,Rattus norvegicus [18],1570 µL⁻¹
same,concentration at 2 h,[19],310 nM
same,concentration at 24 h,[20],95 nM
same,Activity,Rattus norvegicus [21],7000 µL⁻¹
same,concentration at 24 h,[22],1400 nM
same,concentration at 6 h,[23],380 nM
same,Activity,Rattus norvegicus [24],1530 µL⁻¹
same,ED50,Mus musculus,0.44 mg/kg
same,Vd,[25],1.6 L/kg
same,Cmax,[26],300 nM
same,Activity,Rattus norvegicus [27],1530 µL⁻¹
same,Activity,Rattus norvegicus [28],79%
same,concentration at 24 h,[29],120 nM
same,bioavailability,[30],66%
same,Activity,Rattus norvegicus [31],1430 µL⁻¹
same,concentration at 0.25 h,[32],72 nM
same,clearance,[33],1.5 mL/min/kg
same,IC50,[34],23 nM (antagonist)
same,Vd,[35],1.4 L/kg
same,half-life,[36],12.5 h
same,Activity,Rattus norvegicus [37],4270 µL⁻¹
same,Activity,Rattus norvegicus [38],3330 µL⁻¹
same,Activity,Rattus norvegicus [39],1470 µL⁻¹
same,Activity,Rattus norvegicus [40],4000 µL⁻¹
same,concentration at 12 h,[41],280 nM
same,clearance,[42],12.3 mL/min/kg
same,concentration at 4 h,[43],320 nM
same,Activity,Rattus norvegicus [44],78%
